Bioassay records deposited in PubChem BioAssay by several laboratories.
EP2 antag = human EP2 receptor antagonists, primary screen, TR-FRET cAMP, C6 glioma cells. AID 1422, 2008. 260,000 compounds, 0.52% hits. Prostaglandin E2 receptor EP2 subtype (Homo sapiens), P43116. inhibition, % at 25 µM. C6 glioma cells expressing human EP2; cells stimulated with saturating PGE2;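 active = percent inhibition above 40 after rounding to a whole number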;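 note: rat C6 glioma host cells with rolipram phosphodiesterase inhibitor present; the protocol text gives 20 µM as final concentration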
NPY Y1 blocker = NPY-Y1 receptor antagonists, primary screen, cell-based. AID 1040, 2008. inhibition, % at 3.6 µM. 200,000 compounds, 1% hits. HEK293-CNG Y1 cells, membrane potential fluorescence; NPY at EC95, then isoproterenol;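 active = inhibition above the campaign mean inhibition of all tested compounds plus 3 SD, cut at about 20% in these data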
Target sequence (P25929 whole entry, looked up): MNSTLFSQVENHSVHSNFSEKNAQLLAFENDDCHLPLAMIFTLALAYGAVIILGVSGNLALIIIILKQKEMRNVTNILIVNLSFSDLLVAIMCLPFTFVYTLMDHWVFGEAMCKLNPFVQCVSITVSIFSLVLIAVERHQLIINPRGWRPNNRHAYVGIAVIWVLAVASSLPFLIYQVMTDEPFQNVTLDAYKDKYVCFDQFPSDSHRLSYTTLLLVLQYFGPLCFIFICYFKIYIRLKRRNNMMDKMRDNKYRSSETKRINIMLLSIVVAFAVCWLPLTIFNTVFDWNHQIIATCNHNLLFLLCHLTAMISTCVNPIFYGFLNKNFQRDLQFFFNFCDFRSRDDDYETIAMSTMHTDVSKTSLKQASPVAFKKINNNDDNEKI
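Assay system: HEK293 Y1/CNG channel cell line; Doses: single compound dose of 3.6 µM, 0.4% DMSO; Timing: dye 3 h, compound 60 min room temperature, stimulation 45 min; Technique: Membrane-potential fluorescent dye readout; Measure: % inhibition of NPY effect.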
NPY-Y2 PAM-ag = NPY-Y2 potentiators or agonists, primary screen, cell-based; Neuropeptide Y receptor type 2 (Homo sapiens), P49146; cells expressing NPY-Y2, potentiator/agonist read-out; activation, % at 3.6 µM; 220,000 compounds, 0.45% hits; in the data active = activation above about 27%;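 note: cells stimulated with NPY near EC25 plus isoproterenol at EC100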
NPY-Y1 PAM-ag = NPY-Y1 receptor potentiators or agonists, primary screen, cell-based; activation, % at 3.6 µM; 220,000 compounds, 0.37% hits; Neuropeptide Y receptor type 1 (Homo sapiens), P25929; NPY-Y1 expressing cells, potentiator/agonist activation; in the data active = activation above about 33%, passing the limit was not always enough;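 note: cells stimulated with NPY at EC10 then isoproterenol at EC100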
EP2 modulator = EP2 receptor modulators, cAMP readout, primary screen, cell-based, HTRF cAMP, PGE2 stimulation; induction, % at 25 µM; EP2-expressing cells, cAMP HTRF FRET, PGE2 co-stimulation; 260,000 compounds, 0.83% hits; Prostaglandin E2 receptor EP2 subtype (Homo sapiens), P43116;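 active = compounds whose cAMP rise, as percent of the full-agonist control response, exceeds 60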;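 note: rat C6 glioma line stably carrying human EP2 under a CMV promoter; the protocol text gives 20 µM as final concentration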
NPY-Y2 antag = NPY-Y2 receptor antagonists, primary screen, cell-based; 140,000 compounds, 0.99% hits; AID 793, 2007; Neuropeptide Y receptor type 2 (Homo sapiens), P49146; inhibition, % at 2.7 µM; NPY-Y2 expressing cells, antagonist mode; in the data active = inhibition above about 17%
Large screens that a line does not name were inactive. Hits are enriched below; roughly 2.8% of the tested compounds scored in any of these assays.

CCCOc1ccccc1C1NC(=O)NC(C)=C1C(=O)OCc1ccccc1 (centres undefined)	EP2 modulator 64
O=C(NCc1cccs1)C1CCCN1C(=O)Nc1ccccc1 (centres undefined)	NPY-Y2 PAM-ag 102, NPY-Y1 PAM-ag 111
CCc1cc2ccccc2nc1SCC(=O)Nc1ccccc1Cl	EP2 modulator 69 (no result: NPY Y1 blocker, NPY-Y2 PAM-ag, NPY-Y1 PAM-ag, NPY-Y2 antag)
COCCn1c(SCC(=O)Nc2cccc(OC)c2)nnc1-c1ccoc1C	none (no result: NPY Y1 blocker, NPY-Y2 PAM-ag, NPY-Y1 PAM-ag, NPY-Y2 antag)
NC(=O)CN1CCC2(CC1)CC(=O)c1cc(F)ccc1O2	none (no result: NPY Y1 blocker, NPY-Y2 PAM-ag, NPY-Y1 PAM-ag, NPY-Y2 antag)
O=C(c1ccc(CN2CCCCC2)o1)N1CCCC1c1nc2ccccc2[nH]1 (centres undefined)	none (no result: NPY Y1 blocker, NPY-Y2 PAM-ag, NPY-Y1 PAM-ag, NPY-Y2 antag)
Cc1ccc(Nc2nc(N)c([N+](=O)[O-])c(NCc3ccccc3)n2)cc1	EP2 modulator 74.1 (no result: NPY Y1 blocker, NPY-Y2 antag)
C/C(=N\NC(=S)NCc1ccccc1)c1ccc2ccccc2c1	none
O=C(COC(=O)Cc1c(Cl)cccc1Cl)Nc1ccccc1-c1ccccc1	none
CCCCC[C@H](O)/C=C/[C@@H]1[C@@H](CCCCCCC(=O)O)[C@@H](O)C[C@H]1O	EP2 modulator 83
Cc1noc(C)c1S(=O)(=O)N(CCc1ccccc1)Cc1ccccc1	NPY Y1 blocker 24.3, NPY-Y2 antag 20.2
O=C(O)C[C@H]1OCC=C2C[N+]3([O-])CC[C@@]45c6ccccc6N[C@@H]4[C@@H]1[C@@H]2C[C@H]53 (some centres undefined)	EP2 antag 54 (no result: NPY Y1 blocker, NPY-Y2 PAM-ag, NPY-Y1 PAM-ag, NPY-Y2 antag)
Nc1ccc2nc(-c3cccs3)[nH]c2c1	EP2 antag 93
COc1cccc(C2CC(C(F)(F)F)n3ncc(C(=O)N4CCC(C)CC4)c3N2)c1 (centres undefined)	none (no result: NPY Y1 blocker, NPY-Y2 PAM-ag, NPY-Y1 PAM-ag, NPY-Y2 antag)
COc1ccc(-c2noc(-c3ccccc3C(=O)Nc3cccc(OC)c3)n2)cc1	NPY Y1 blocker 43.0, NPY-Y2 antag 24.5
O=C(CC1C(=O)NCCN1C(=O)Nc1ccccc1)Nc1ccc(F)cc1 (centres undefined)	none (no result: NPY Y1 blocker, NPY-Y2 antag)
CC1CCc2c(sc3nc(SCC(=O)NCc4ccccc4)[nH]c(=O)c23)C1 (centres undefined)	none (no result: NPY Y1 blocker, NPY-Y2 PAM-ag, NPY-Y1 PAM-ag, NPY-Y2 antag)
O=C(CCn1ncc2ccccc21)NC1(c2ccc(F)cc2)CCCC1	none (no result: EP2 antag, NPY Y1 blocker, NPY-Y2 PAM-ag, NPY-Y1 PAM-ag, NPY-Y2 antag)
Cc1ccc(/C=C/C(=O)NC(=S)Nc2ccc(S(=O)(=O)Nc3cc(C)on3)cc2)cc1	EP2 antag 83.0 (no result: NPY Y1 blocker, NPY-Y2 PAM-ag, NPY-Y1 PAM-ag, NPY-Y2 antag)
COC(=O)c1sc(NC(=O)c2ccc(Cn3cc(Cl)cn3)o2)c(C#N)c1C	NPY-Y2 PAM-ag 35.6, NPY-Y1 PAM-ag 60.4
Fc1ccc(-c2csc3ncnc(N4CCc5ccccc5C4)c23)cc1	EP2 modulator 63.7
COc1ccccc1NC(=O)C1CCCN(S(=O)(=O)c2ccc(C)cc2)C1 (centres undefined)	none (no result: NPY Y1 blocker, NPY-Y2 PAM-ag, NPY-Y1 PAM-ag, NPY-Y2 antag)
CCOC(=O)COc1ccccc1/C=C\[N+](=O)[O-]	EP2 antag 91.7
O=C(/C=C/c1ccc2c(c1)OCO2)NCCSCc1ccc(Cl)cc1	NPY Y1 blocker 37, NPY-Y2 antag 23
CCCOc1ccccc1C=C1C(=O)N(C)C(=O)N(C)C1=O	none (no result: NPY Y1 blocker, NPY-Y2 PAM-ag, NPY-Y1 PAM-ag, NPY-Y2 antag)
O=C(C[C@@H]1C=Cc2ccccc2N1C(=O)c1ccccc1)c1ccccc1	EP2 antag 58.8 (no result: NPY Y1 blocker, NPY-Y2 PAM-ag, NPY-Y1 PAM-ag, NPY-Y2 antag)
COc1ccc(Br)cc1CN1CCCCCCC1	NPY Y1 blocker 22, NPY-Y2 antag 21
CN1/C(=C/C(=O)c2ccc(Cl)cc2)Sc2cc3c(cc21)OCO3	EP2 antag 75.4
COc1ccc(/C=C/C(=O)NC(=S)Nc2ccc(S(=O)(=O)Nc3cc(OC)ncn3)cc2)cc1	EP2 antag 63.9 (no result: NPY-Y2 antag)
COc1ccc(NC(=O)CC2C(=O)N(c3ccc(Cl)cc3)C(=S)N2CCc2ccncc2)cc1 (centres undefined)	none
CCc1ccc(NC(=S)N(Cc2cccs2)Cc2cc3cccc(C)c3[nH]c2=O)cc1	none (no result: NPY Y1 blocker, NPY-Y2 PAM-ag, NPY-Y1 PAM-ag, NPY-Y2 antag)
CCCCn1c(=N)n(CC(O)COc2ccccc2)c2ccccc21 (centres undefined)	NPY Y1 blocker 34, NPY-Y2 antag 26
Nc1nc(Cl)nc2c1ncn2[C@@H]1O[C@H](CO)[C@@H](O)[C@H]1O	NPY Y1 blocker 85, NPY-Y2 antag 102
O=C(Nc1ccc(F)cc1F)N1CCCN(c2ccc([N+](=O)[O-])cn2)CC1	none (no result: NPY Y1 blocker, NPY-Y2 antag)
